Each structure is given as a SMILES string.

For data set [1], the system named is Splenocyte. Nature of the data set: Induction of IFN in C3H/HeJ mouse splenocytes at 100 nM. It counts as functional. The method, boiled down:
(§1)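 Mouse splenocytes are suspended at 2 × 10⁶ cells/mL in MEM with 5% fetal calf serum, penicillin and streptomycin. They are mixed 1:1 with compound (DMSO stock diluted 500-fold in medium) and cultured 18 h at 37 °C in 5% CO₂. Supernatants are filter-sterilized and stored at -80 °C. IFN (IU/mL) is measured by L929/vesicular stomatitis virus bioassay.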

The nature of data set [2]: Cmax in ferret at 30 mg/kg, po. It counts as ADME, organism-based, Mustela putorius furo. The arrangement: dose 30 mg/kg, route oral. The conditions noted are these: in vivo. A digest of the protocol:
(§2)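 Male ferrets, 4 months old, dosed orally with compound suspended in 0.5% sodium carboxymethyl cellulose. Blood (0.5 mL) drawn from jugular vein; serum separated at 1630g, 10 min, 4 °C, stored at -20 °C. Compound concentration measured by HPLC; maximum concentration reported in ng/mL.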

In data set [3] the test system is Cynomolgus monkey. The data set can be described thus: Induction of IFN in cynomolgus monkey at 1 mg/kg, po. It is filed as functional, Macaca fascicularis.
Data set [4] relates to Cynomolgus monkey. Nature of the data set: Induction of IFN in cynomolgus monkey at 0.1 mg/kg, po. It counts as functional, Macaca fascicularis.
Data set [5] relates to Splenocyte. Nature of the data set: Induction of IFN in C3H/HeJ mouse splenocytes at 3 nM. It counts as functional. A digest of the protocol:
as §1

Data set [6] deals with Cynomolgus monkey. Nature of the data set: Induction of IFN in cynomolgus monkey at 0.3 mg/kg, po. It counts as functional, Macaca fascicularis.
Data set [7] deals with Mustela putorius furo. The data set can be described thus: Emetic activities in ferret at 30 mg/kg, po. It counts as organism-based. Further details: dose 30 mg/kg, route oral; call rule not given here. The conditions noted are these: in vivo. A digest of the protocol:
(§3)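 Oral dosing of male ferrets (4 months old) with compound in 0.5% sodium carboxymethyl cellulose vehicle; doses 0.3-30 mg/kg, 5 animals per group. Animals housed singly, video-recorded continuously for 6 h. Tapes scored afterwards for presence or absence of vomiting; reported as number vomiting per group.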

The test system of data set [8] is Mustela putorius furo. Nature of the data set: Emetic activities in ferret at 0.3 mg/kg, po. It counts as organism-based. Further details: dose 0.3 mg/kg, route oral. The conditions noted are these: in vivo. The method, boiled down: as §3
The nature of data set [9]: Cmax in ferret at 3 mg/kg, po. The conditions noted are these: in vivo. It is filed as ADME, organism-based, Mustela putorius furo. The arrangement: dose 3 mg/kg, route oral. A digest of the protocol: as §2
The test system of data set [10] is Mus musculus. Nature of the data set: Induction of IFN in BALB/c mice at 0.3 mg/kg, po. It is filed as functional.
The test system of data set [11] is Splenocyte. Nature of the data set: Induction of IFN in C3H/HeJ mouse splenocytes at 10 nM. It counts as functional. The method, boiled down:
as §1

The test system of data set [12] is Mustela putorius furo. Nature of the data set: Emetic activities in ferret at 3 mg/kg, po. It counts as organism-based. The arrangement: dose 3 mg/kg, route oral. As to conditions: in vivo. A digest of the protocol: as §3
The test system of data set [13] is Splenocyte. The data set can be described thus: Induction of IFN in C3H/HeJ mouse splenocytes at 1 nM. It counts as functional. The method, boiled down: as §1
For data set [14], the system named is Splenocyte. The data set can be described thus: Induction of IFN in C3H/HeJ mouse splenocytes at 30 nM. It counts as functional. The method, boiled down: as §1
Data set [15] deals with Mus musculus. The data set can be described thus: Induction of IFN in BALB/c mice at 0.1 mg/kg, po. It is filed as functional.

Broadly, the Cmax is the peak of the concentration-time curve. Consider `CCCCNc1nc(N)c2nc(O)n(Cc3ccc(OC)nc3)c2n1`, for which the Activity in the data set on Splenocyte [1] is on record as 1 IU/ml; in the data set on Cynomolgus monkey [3], 17422 IU/ml; in the data set with Cynomolgus monkey [4], 3 IU/ml; in the data set with Splenocyte [5] it was 8.2 IU/ml; in the data set on Cynomolgus monkey [6] it was 244 IU/ml; in the data set with Mustela putorius furo [7], “Not Active”. For the same compound, the Activity result was “Not Active” with Mustela putorius furo [8]; 1920 IU/ml with Mus musculus [10]; 13.4 IU/ml with Splenocyte [11]; “Not Active” in the data set with Mustela putorius furo [12]; less than 0.5 IU/ml in the data set with Splenocyte [13]; 3 IU/ml in the data set on Splenocyte [14]. Also, the Activity with Mus musculus [15] worked out at 375 IU/ml. Moreover, the Cmax came to 1200 ng/mL in data set [2] and 109 ng/mL in data set [9].
Regarding `CCCCNc1nc(N)c2nc(O)n(Cc3ccc(N(C)C)nc3)c2n1`, the Activity in the data set on Splenocyte [1] is given as 2.7 IU/ml; in the data set on Splenocyte [5] it was 4.9 IU/ml; in the data set with Splenocyte [11], 9.4 IU/ml; in the data set on Splenocyte [13], less than 0.5 IU/ml; with Splenocyte [14] it was 5.1 IU/ml; in the data set with Mus musculus [15] it was less than 5 IU/ml.
Turning to `CCCCNc1nc(N)c2nc(O)n(Cc3ccc(C)nc3)c2n1`, the Activity in the data set on Splenocyte [1] is 1.4 IU/ml; with Cynomolgus monkey [3], 34810 IU/ml; in the data set on Cynomolgus monkey [4] it was 121 IU/ml; with Splenocyte [5], 4.4 IU/ml; in the data set with Cynomolgus monkey [6] it was 591 IU/ml; in the data set with Mustela putorius furo [7] it was “Not Active”. The Activity result in the data set with Mustela putorius furo [8] is on record as “Not Active”; with Mus musculus [10] it was 1891 IU/ml; in the data set with Splenocyte [11], 7.8 IU/ml; with Mustela putorius furo [12], “Not Active”; in the data set with Splenocyte [13], less than 0.5 IU/ml; with Splenocyte [14] it was 3.7 IU/ml. In addition, the Activity in the data set on Mus musculus [15] was 393 IU/ml. Further, the results for the Cmax in [2] and in data set [9] were 1020 ng/mL and 20.8 ng/mL, respectively.
For `CCCCNc1nc(N)c2nc(O)n(Cc3ccc(Cl)nc3)c2n1`, the Activity in the data set with Splenocyte [1] is reported as 1.5 IU/ml; with Cynomolgus monkey [3], 3602 IU/ml; in the data set on Cynomolgus monkey [4], 0 IU/ml; with Splenocyte [5] it was 5.6 IU/ml; in the data set with Cynomolgus monkey [6], 19 IU/ml; in the data set on Mustela putorius furo [7], “Not Active”. In addition, the Activity entry in the data set on Mustela putorius furo [8] is listed as “Not Active”; in the data set with Mus musculus [10], 1826 IU/ml; with Splenocyte [11], 6.8 IU/ml; in the data set on Mustela putorius furo [12], “Not Active”; in the data set with Splenocyte [13], less than 0.5 IU/ml; in the data set on Splenocyte [14], 2.6 IU/ml. Further, in the data set on Mus musculus [15], the Activity turned out to be 811 IU/ml. Moreover, the figures for the Cmax in data set [2] and in data set [9] were 275 ng/mL and 20.1 ng/mL, respectively.
As for `CCCCNc1nc(N)c2nc(O)n(Cc3cncc(C)c3)c2n1`, the Activity in the data set with Splenocyte [1] is reported as 4.6 IU/ml; with Splenocyte [5], 1.9 IU/ml; with Splenocyte [11], 2.4 IU/ml; in the data set on Splenocyte [13] it was less than 0.5 IU/ml; in the data set with Splenocyte [14] it was 2.1 IU/ml.
In the case of `CCCCNc1nc(N)c2nc(O)n(Cc3cccnc3)c2n1`, the Activity with Splenocyte [1] is 8.1 IU/ml; with Splenocyte [5], 1.6 IU/ml; in the data set with Mus musculus [10], 327 IU/ml; with Splenocyte [11] it was 32.5 IU/ml; in the data set with Splenocyte [13] it was less than 0.5 IU/ml; in the data set with Splenocyte [14], 16.6 IU/ml. In the data set with Mus musculus [15], the Activity was 76 IU/ml.
In the case of `CCOCc1nc2c(N)nc3ccccc3c2n1CC(C)(C)O` [RESIQUIMOD], the Activity with Splenocyte [1] is on record as 4 IU/ml; in the data set with Cynomolgus monkey [3], 44037 IU/ml; with Cynomolgus monkey [4], 7 IU/ml; in the data set with Splenocyte [5] it was 2.8 IU/ml; in the data set with Cynomolgus monkey [6], 13 IU/ml; in the data set on Mustela putorius furo [8] it was “Active”. Moreover, the Activity is given as 1714 IU/ml in the data set on Mus musculus [10]; 11 IU/ml in the data set with Splenocyte [11]; “Active” in the data set with Mustela putorius furo [12]; less than 0.5 IU/ml in the data set with Splenocyte [13]; 7 IU/ml in the data set with Splenocyte [14]; 1176 IU/ml in the data set on Mus musculus [15]. In [9], the peak concentration (Cmax) is 1180 ng/mL.
Regarding `CCCCNc1nc(N)c2nc(O)n(Cc3cccnc3Cl)c2n1`, the Activity in the data set on Splenocyte [1] was 5 IU/ml; with Splenocyte [5], less than 0.5 IU/ml; in the data set with Mus musculus [10], 94 IU/ml; in the data set on Splenocyte [11], 3.7 IU/ml; in the data set with Splenocyte [14], 16.3 IU/ml; with Mus musculus [15] it was less than 5 IU/ml.

Source of the values: ChEMBL document CHEMBL1139013, “Synthesis and biological evaluation of novel 9-substituted-8-hydroxyadenine derivatives as potent interferon inducers” (J Med Chem, 2006).
